In publication PMC5812400 (ESMO Open, 2018):
“And” between values parts separate entries of the source, which are not always exact repeats. Equal entries are not always repeated.

Legend:
[1] = Plasma PK of milled TAK-228 in TAK-228+P and TAK-228 QW arms, LC-MS/MS; type: in vivo, human; details: for Cmax / Tmax / AUC(0-t) / AUC(0-inf) / Vd/F / half-life: human, plasma, oral
Outline: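 Milled capsules given fasted. Combination arm sampled on cycle 1 day 2, the first dosing day, ~24 h after IV taxane 80 mg/m2; QW arm sampled on cycle 1 day 1. LC-MS/MS validated over 1–1000 ng/mL. PK parameters summarised descriptively (geometric/arithmetic means, medians, CV).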

[2] = Plasma PK of TAK-228 4 mg in single-agent QD PK run-in; type: in vivo, human; details: for AUC(0-inf) / Cmax: geometric mean (%CV)
Outline: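 Run-in ≤14 days before cycle 1. Three visits ≥48 h apart, each a 4 mg oral dose: unmilled fasted, milled after high-fat breakfast, milled fasted. No proton pump inhibitor within 5 days or H2 antagonist within 24 h. LC-MS/MS validated over 1–1000 ng/mL. ANOVA on log Cmax and AUC (treatment fixed, patient random); geometric mean ratios with 90% CI.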

[3] = tested on: adult patients with advanced non-haematological malignancies; assay: DLT and MTD/RP2D determination, phase I dose escalation of milled TAK-228; type: in vivo, human; details: for Maximum tolerated dose (MTD) / Recommended phase II dose (RP2D): milled
Outline: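 Open-label dose escalation at four US sites with milled oral capsules, fasted, in 28-day cycles. Arms: QD days 1–28 (start 4 mg); QD days 2–4, 9–11, 16–18, 23–25 (start 6 mg) with IV taxane 80 mg/m2 on days 1, 8 and 15, ~24 h before dosing; QW days 1, 8, 15, 22 (start 20 mg). DLT: drug-related AE preventing further escalation. MTD: dose giving ≤1 DLT in cycle 1. DLT-evaluable: ≥75% of planned cycle 1 doses, or stopped earlier for a drug-related AE.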

[4] = tested on: advanced non-haematological malignancies; assay: Tumour response; type: in vivo, human
Outline: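 Response assessed by RECIST 1.1 on contrast CT or MRI of chest, abdomen and pelvis; bone scans allowed for bone metastases. Same modality kept per patient. Baseline scan within 4 weeks before first dose, then cycle 3 day 1 and every two cycles until end of study or discontinuation. ORR = CR+PR; clinical benefit = CR+PR+SD, and CR+PR+SD ≥6 months.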

[5] = tested on: patients with haematological malignancies or advanced solid tumours; details: unmilled TAK-228, haematological malignancies; ref 7 11; cited from earlier work
[6] = human, plasma, oral, 4 mg, 4 mg milled, fed (high-fat breakfast)

CC(C)n1nc(-c2ccc3oc(N)nc3c2)c2c(N)ncnc21 [TAK-228, Sapanisertib]
CL/F, geometric mean (CV) ([1]; QW 20 mg (n=7)): 15.1 (46) L/hour | CL/F, geometric mean (CV) ([1]; QW 30 mg (n=13)): 18.3 (63) L/hour | Effect of paclitaxel administered 24 hours before TAK-228 on TAK-228 PK ([1]; combination arm vs QD arm (4 mg, milled, fasted)): no clinically meaningful effects | Cmax ([1]; 4 mg): 28.5 ng/mL | Tmax ([1]; 4 mg): 2.2 h | AUC(0-t) ([1]; 6 mg): 244 ng·h/mL | AUC(0-inf) ([1]; 20 mg): 1330 ng·h/mL | AUC(0-t) ([1]; 20 mg): 1240 ng·h/mL | Cmax ([1]; 20 mg): 209 ng/mL | Vd/F ([1]; 20 mg): 125 L | half-life ([1]; 20 mg): 6.1 h | AUC(0-inf) ([1]; 30 mg): 1640 ng·h/mL | AUC(0-t) ([1]; 30 mg): 1530 ng·h/mL | Cmax ([1]; 30 mg): 235 ng/mL | Tmax ([1]; 30 mg): 1 h | Vd/F ([1]; 30 mg): 155 L | half-life ([1]; 30 mg): 6 h | AUC(0-inf) ([2]; human, plasma, oral, 4 mg, 4 mg milled, fasted): 369 ng·h/mL | AUC(0-inf) [2, 6]: 383 ng·h/mL | Cmax [2, 6]: 21.6 ng/mL | Cmax ([2]; human, plasma, oral, 4 mg, 4 mg unmilled, fasted): 34 ng/mL | Tmax ([2]; human, plasma, oral, 4 mg, Tmax, median (range), 4 mg milled, fed (high-fat breakfast)): 6 h | Reduction in geometric mean Cmax, fed versus fasted ([2]; milled 4 mg, high-fat breakfast vs empty stomach): ~ 40% and 40% | Patients with DLT ([3]; QD 3 mg, 10 patients, grade 3 thrombocytopaenia): one patient experienced a DLT | DLT-evaluable patients with at least one DLT ([3]; QD 4 mg): 3/6 | Patients with DLT ([3]; QW 20 mg): none of the six patients | Patients with DLT ([3]; QW 30 mg, cohort expanded to 12 patients, grade 3 adverse drug reaction): 1 patient | Patients with DLT ([3]; QW 30 mg, initial six DLT-evaluable patients): none experiencing DLTs | Maximum tolerated dose (MTD) ([3]; QD 3 days/week in combination with paclitaxel 80 mg/m^2): 6 mg | Recommended phase II dose (RP2D) ([3]; in combination with paclitaxel 80 mg/m^2): 4 mg | Maximum tolerated dose (MTD) ([3]; single-agent QD): 3 mg | Recommended phase II dose (RP2D) ([3]; single-agent QD): 3 mg | Maximum tolerated dose (MTD) ([3]; single-agent QW): 30 mg | Recommended phase II dose (RP2D) ([3]; single-agent QW): 30 mg | Best overall response: CR ([4]; QD 3 mg (n=11)): 0 n (%) | Best overall response: PD ([4]; QD 3 mg (n=11)): 3 (27) n (%) | Best overall response: PR ([4]; QD 3 mg (n=11)): 1 (9) n (%) | Best overall response: SD (<6 months) ([4]; QD 3 mg (n=11)): 3 (27) n (%) | Best overall response: SD (≥6 months) ([4]; QD 3 mg (n=11)): 3 (27) n (%) | Clinical benefit rate CR+PR + SD ([4]; QD 3 mg (n=11)): 7 (64) n (%) | Clinical benefit rate CR+PR + SD ≥6 months ([4]; QD 3 mg (n=11)): 4 (36) n (%) | Objective response rate (CR+PR) ([4]; QD 3 mg (n=11)): 1 (9) n (%) | Best overall response: CR ([4]; QD 4 mg (n=6)): 0 n (%) | Best overall response: PD ([4]; QD 4 mg (n=6)): 3 (50) n (%) | Best overall response: PR ([4]; QD 4 mg (n=6)): 1 (17) n (%) | Best overall response: SD (<6 months) ([4]; QD 4 mg (n=6)): 0 n (%) | Best overall response: SD (≥6 months) ([4]; QD 4 mg (n=6)): 1 (17) n (%) | Clinical benefit rate CR+PR + SD ([4]; QD 4 mg (n=6)): 2 (33) n (%) | Clinical benefit rate CR+PR + SD ≥6 months ([4]; QD 4 mg (n=6)): 2 (33) n (%) | Objective response rate (CR+PR) ([4]; QD 4 mg (n=6)): 1 (17) n (%) | Best overall response: CR ([4]; QD Total (n=17)): 0 n (%) | Best overall response: PD ([4]; QD Total (n=17)): 6 (35) n (%) | Best overall response: PR ([4]; QD Total (n=17)): 2 (12) n (%) | Best overall response: SD (<6 months) ([4]; QD Total (n=17)): 3 (18) n (%) | Best overall response: SD (≥6 months) ([4]; QD Total (n=17)): 4 (24) n (%) | Clinical benefit rate CR+PR + SD ([4]; QD Total (n=17)): 9 (53) n (%) | Clinical benefit rate CR+PR + SD ≥6 months ([4]; QD Total (n=17)): 6 (35) n (%) | Objective response rate (CR+PR) ([4]; QD Total (n=17)): 2 (12) n (%) | Objective response rate (ORR) ([4]; QD arm): 12% | Overall clinical benefit rate (CR+PR + SD) ([4]; QD arm (9/17 patients)): 52.9% | Best overall response: CR ([4]; QW 20 mg (n=7)): 0 n (%) | Best overall response: PD ([4]; QW 20 mg (n=7)): 3 (43) n (%) | Best overall response: PR ([4]; QW 20 mg (n=7)): 0 n (%) | Best overall response: SD (<6 months) ([4]; QW 20 mg (n=7)): 3 (43) n (%) | Best overall response: SD (≥6 months) ([4]; QW 20 mg (n=7)): 0 n (%) | Clinical benefit rate CR+PR + SD ([4]; QW 20 mg (n=7)): 3 (43) n (%) | Clinical benefit rate CR+PR + SD ≥6 months ([4]; QW 20 mg (n=7)): 0 n (%) | Objective response rate (CR+PR) ([4]; QW 20 mg (n=7)): 0 n (%) | Best overall response: CR ([4]; QW 30 mg (n=13)): 0 n (%) | Best overall response: PD ([4]; QW 30 mg (n=13)): 3 (23) n (%) | Best overall response: PR ([4]; QW 30 mg (n=13)): 0 n (%) | Best overall response: SD (<6 months) ([4]; QW 30 mg (n=13)): 5 (39) n (%) | Best overall response: SD (≥6 months) ([4]; QW 30 mg (n=13)): 1 (8) n (%) | Clinical benefit rate CR+PR + SD ([4]; QW 30 mg (n=13)): 6 (46) n (%) | Clinical benefit rate CR+PR + SD ≥6 months ([4]; QW 30 mg (n=13)): 1 (8) n (%) | Objective response rate (CR+PR) ([4]; QW 30 mg (n=13)): 0 n (%) | Best overall response: CR ([4]; QW Total (n=20)): 0 n (%) | Best overall response: PD ([4]; QW Total (n=20)): 6 (30) n (%) | Best overall response: PR ([4]; QW Total (n=20)): 0 n (%) | Best overall response: SD (<6 months) ([4]; QW Total (n=20)): 8 (40) n (%) | Best overall response: SD (≥6 months) ([4]; QW Total (n=20)): 1 (5) n (%) | Clinical benefit rate CR+PR + SD ([4]; QW Total (n=20)): 9 (45) n (%) | Clinical benefit rate CR+PR + SD ≥6 months ([4]; QW Total (n=20)): 1 (5) n (%) | Objective response rate (CR+PR) ([4]; QW Total (n=20)): 0 n (%) | Objective response rate (ORR) ([4]; QW arm): 0% | Overall clinical benefit rate (CR+PR + SD) ([4]; QW arm (9/20 patients)): 45% | Incidence of grade ≥3 drug-related AEs [5]: 31%
